In brackets after ≈: the same amount, converted by molar mass. Square brackets hold non-standard residues; d marks the D form. Peptide text beside a SMILES is read from it. * marks the point of attachment. Phe(4-tBu) = CC(C)(C)c1ccc(C[C@H](N)C(=O)O)cc1; Bip = N[C@@H](Cc1ccc(-c2ccccc2)cc1)C(=O)O; tBuAla = CC(C)(C)C[C@H](N)C(=O)O; Cha = N[C@@H](CC1CCCCC1)C(=O)O; Tle = CC(C)(C)[C@H](N)C(=O)O; NHBn = c1ccc(CN*)cc1; OBn = c1ccc(CO*)cc1
Key:
Staphylococcus aureus = assay: Minimum inhibitory concentration against Staphylococcus aureus; assay type: functional
In short: (§1)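 E. coli ATCC 25922 or S. aureus ATCC 25923 grown to exponential phase in 2% Bacto Peptone water. Standard broth microdilution, inoculum 2 × 10^6 cfu/mL, in 1% Bacto Peptone water, overnight incubation at 37 °C. MIC read after incubation. Each peptide run in parallel from at least three independent dilutions, with gentamicin as internal standard.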

Escherichia coli = assay: Minimum inhibitory concentration against Escherichia coli; assay type: functional; in short: as §1

| MIC (Staphylococcus aureus) [µg/mL] | MIC (Escherichia coli) [µg/mL] | Structure (SMILES) |
| --- | --- | --- |
| 5 (≈ 8.87 µM) | 50 (≈ 88.7 µM) | NC(N)=NCCC[C@H](NC(=O)[C@@H](N)Cc1ccc(-c2ccccc2)cc1)C(=O)OCc1ccc(-c2ccccc2)cc1 |
| 100 (≈ 243 µM) | 300 (≈ 729 µM) | C[C@H](N)C(=O)N[C@@H](CCCN=C(N)N)C(=O)OCc1ccc(-c2ccccc2)cc1 |
| 12.5 (≈ 25.6 µM) | 100 (≈ 205 µM) | NC(N)=NCCC[C@H](NC(=O)[C@@H](N)Cc1ccccc1)C(=O)OCc1ccc(-c2ccccc2)cc1 |
| 20 (≈ 39.2 µM) | 150 (≈ 294 µM) | NC(N)=NCCC[C@H](NC(=O)[C@@H](N)Cc1c2ccccc2cc2ccccc12)C(=O)NCc1ccccc1 |
| 100 (≈ 222 µM) | > 300 | NC(N)=NCCC[C@H](NC(=O)[C@@H](N)Cc1c[nH]c2ccccc12)C(=O)NCc1ccccc1 (H-Trp-Arg-NHBn) |
| 15 (≈ 30.8 µM) | > 50 | NC(N)=NCCC[C@H](NC(=O)[C@@H](N)Cc1ccc(-c2ccccc2)cc1)C(=O)NCc1ccccc1 (H-[Bip]-Arg-NHBn) |
| 5 (≈ 10.3 µM) | 150 (≈ 308 µM) | NC(N)=NCCC[C@H](NC(=O)[C@@H](N)Cc1ccc(-c2ccccc2)cc1)C(=O)OCc1ccccc1 (H-[Bip]-Arg-OBn) |
| 150 (≈ 365 µM) | > 300 | COC(=O)[C@H](CCCN=C(N)N)NC(=O)[C@@H](N)Cc1ccc(-c2ccccc2)cc1 (H-[Bip]-Arg-OMe) |
| 25 (≈ 53.5 µM) | 200 (≈ 428 µM) | CC(C)(C)c1ccc(C[C@H](N)C(=O)N[C@@H](CCCN=C(N)N)C(=O)OCc2ccccc2)cc1 (H-[Phe(4-tBu)]-Arg-OBn) |

Continued, compound first:

| Structure (SMILES) | MIC (Staphylococcus aureus) [µg/mL] | MIC (Escherichia coli) [µg/mL] |
| --- | --- | --- |
| CC(C)NC(=O)[C@H](CCCN=C(N)N)NC(=O)[C@@H](N)Cc1c(C(C)(C)C)[nH]c2c(C(C)(C)C)cc(C(C)(C)C)cc12 | 7.5 (≈ 13.2 µM) | 50 (≈ 87.7 µM) |
| NCCCC[C@H](N)CN[C@@H](Cc1c[nH]c2ccccc12)C(=O)OCc1ccccc1 | 150 (≈ 367 µM) | > 300 |
| CC(C)(C)c1cc(C(C)(C)C)c2[nH]c(C(C)(C)C)c(C[C@H](N)C(=O)N[C@@H](CCCNC(=N)N)C(=O)NCc3ccccc3)c2c1 | 2.5 (≈ 4.05 µM) | 10 (≈ 16.2 µM) |
| CC(C)(C)c1cc(C(C)(C)C)c2[nH]c(C(C)(C)C)c(C[C@H](N)C(=O)N[C@@H](CCCNC(=N)N)C(N)=O)c2c1 | 15 (≈ 28.4 µM) | > 150 |
| COC(=O)[C@H](CCCNC(=N)N)NC(=O)[C@@H](N)Cc1c(C(C)(C)C)[nH]c2c(C(C)(C)C)cc(C(C)(C)C)cc12 | 5 (≈ 9.21 µM) | 30 (≈ 55.3 µM) |
| NCCCC[C@H](N)C(=O)N[C@@H](Cc1c[nH]c2ccccc12)C(=O)OCc1ccccc1 (H-Lys-Trp-OBn) | 75 (≈ 178 µM) | > 200 |
| NCCCC[C@H](N)C(=O)N[C@H](Cc1c[nH]c2ccccc12)C(=O)OCc1ccccc1 (H-Lys-[dW]-OBn) | 50 (≈ 118 µM) | > 200 |
| NC(N)=NCCC[C@H](NC(=O)[C@@H](N)CC1CCCCC1)C(=O)OCc1ccccc1 (H-[Cha]-Arg-OBn) | 100 (≈ 239 µM) | > 300 |
| COC(=O)[C@H](CCCN=C(N)N)NC(=O)[C@@H](N)Cc1ccc(C(C)(C)C)cc1 (H-[Phe(4-tBu)]-Arg-OMe) | > 300 | > 300 |
| CC(C)(C)[C@H](N)C(=O)N[C@@H](CCCN=C(N)N)C(=O)OCc1ccccc1 (H-[Tle]-Arg-OBn) | > 300 | > 300 |
| CC(C)(C)C[C@H](N)C(=O)N[C@@H](CCCN=C(N)N)C(=O)OCc1ccccc1 (H-[tBuAla]-Arg-OBn) | > 300 | > 300 |

From ChEMBL document CHEMBL1138673, “Bulky nonproteinogenic amino acids permit the design of very small and effective cationic antibacterial peptides” (2004)
